Assay results as given in ChEMBL document CHEMBL3856216, “Development of 4,5-dihydro-benzodiazepinone derivatives as a new chemical series of BRD4 inhibitors” (Eur J Med Chem, 2016).
Calls of active or inactive are those of the source. The rule behind the calls is not given here.

How the values were obtained:
[1] = molecular target: T1, Bromodomain-containing protein 4 (Homo sapiens, UniProt O60885); experiment: Inhibition of human His-tagged BRD4 BD1 (49 to 170 residues) at 30 uM using H-SGRGK(Ac)GGK(Ac)GLGK-(Ac)GGAK(Ac)RHRK(Biotin)-OH as substrate preincubated for 30 mins followed by substrate addition measured after 30 mins by TR-FRET assay relative to control
How it was run: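 BRD4 bromodomain 1 was tested using a TR-FRET assay kit. Percent inhibition was measured at a single concentration of 30, in triplicate, and reported as mean ± SD.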

[2] = molecular target: T1, Bromodomain-containing protein 4; experiment: Inhibition of human BRD4 BD2 (342 to 460 residues) at 30 uM preincubated for 30 mins followed by substrate addition measured after 30 mins by TR-FRET assay relative to control
How it was run: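 BRD4 BD2 percent inhibition was measured at a single concentration of 30, in triplicate, and reported as mean ± SD.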

[3] = molecular target: T1, Bromodomain-containing protein 4; experiment: Inhibition of human His-tagged BRD4 BD1 (49 to 170 residues) using H-SGRGK(Ac)GGK(Ac)GLGK-(Ac)GGAK(Ac)RHRK(Biotin)-OH as substrate preincubated for 30 mins followed by substrate addition measured after 30 mins by TR-FRET assay
[4] = molecular target: T1, Bromodomain-containing protein 4; experiment: Inhibition of human BRD4 BD2 (342 to 460 residues) at 30 uM preincubated for 30 mins followed by substrate addition measured after 30 mins by TR-FRET assay
[5] = (§1) Cytotoxicity against human U937 cells assessed as decrease in cell viability after 24 hrs by MTT assay; type: functional, cell-based; settings: U-937, 24 h
U-937 = experiment: as §1; type: functional, cell-based
[6] = (§2) Cytotoxicity against human HL60 cells assessed as decrease in cell viability after 24 hrs by MTT assay; type: functional, cell-based; settings: HL-60, 24 h
HL-60 [7] = experiment: as §2; type: functional, cell-based
[8] = Cytotoxicity against human MV4-11 cells assessed as decrease in cell viability after 24 hrs by MTT assay; type: functional, cell-based; settings: MV4-11, 24 h
HL-60 [9] = experiment: Induction of morphological changes in human HL60 cells at 1 to 10 uM after 24 hrs by Hoechst 33258 staining-based fluorescence microscopy; type: functional, cell-based
How it was run: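 HL-60 cells were cultured with different concentrations and stained with Hoechst 33258. Apoptotic nuclear morphology was examined under an inverted microscope.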

HL-60 [10] = experiment: Induction of apoptosis in human HL60 cells assessed as early apoptotic cells at 1 uM by annexin V-FITC/propidium iodide staining-based flow cytometric analysis (reference value: 8.23%); type: functional
HL-60 [11] = experiment: Induction of apoptosis in human HL60 cells assessed as late apoptotic cells at 1 uM by annexin V-FITC/propidium iodide staining-based flow cytometric analysis (reference value: 6.92%); type: functional
HL-60 [12] = experiment: Induction of apoptosis in human HL60 cells assessed as necrotic cells at 1 uM by annexin V-FITC/propidium iodide staining-based flow cytometric analysis (reference value: 0.13%); type: functional
HL-60 [13] = experiment: Induction of apoptosis in human HL60 cells assessed as viable cells at 1 uM by annexin V-FITC/propidium iodide staining-based flow cytometric analysis (reference value: 84.22%); type: functional; settings: read-out: Activity
HL-60 [14] = experiment: Induction of apoptosis in human HL60 cells assessed as early apoptotic cells at 5 uM by annexin V-FITC/propidium iodide staining-based flow cytometric analysis (reference value: 8.23%); type: functional
HL-60 [15] = experiment: Induction of apoptosis in human HL60 cells assessed as late apoptotic cells at 5 uM by annexin V-FITC/propidium iodide staining-based flow cytometric analysis (reference value: 6.92%); type: functional
HL-60 [16] = experiment: Induction of apoptosis in human HL60 cells assessed as necrotic cells at 5 uM by annexin V-FITC/propidium iodide staining-based flow cytometric analysis (reference value: 0.13%); type: functional
HL-60 [17] = experiment: Induction of apoptosis in human HL60 cells assessed as viable cells at 5 uM by annexin V-FITC/propidium iodide staining-based flow cytometric analysis (reference value: 84.22%); type: functional; settings: read-out: Activity
HL-60 [18] = experiment: Induction of apoptosis in human HL60 cells assessed as early apoptotic cells at 10 uM by annexin V-FITC/propidium iodide staining-based flow cytometric analysis (reference value: 8.23%); type: functional
HL-60 [19] = experiment: Induction of apoptosis in human HL60 cells assessed as late apoptotic cells at 10 uM by annexin V-FITC/propidium iodide staining-based flow cytometric analysis (reference value: 6.92%); type: functional
HL-60 [20] = experiment: Induction of apoptosis in human HL60 cells assessed as necrotic cells at 10 uM by annexin V-FITC/propidium iodide staining-based flow cytometric analysis (reference value: 0.13%); type: functional
HL-60 [21] = experiment: Induction of apoptosis in human HL60 cells assessed as viable cells at 10 uM by annexin V-FITC/propidium iodide staining-based flow cytometric analysis (reference value: 84.22%); type: functional; settings: read-out: Activity
[22] = Induction of apoptosis in human HL60 cells assessed as upregulation of Bax expression at 1 to 10 uM after 24 hrs by Western blot method; type: functional, cell-based; settings: HL-60
How it was run: (§3)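 HL-60 cells were treated for 24 h. Lysates were then immunoblotted for Bax, Bcl-2, pro-caspase 3, active caspase 3 and Brd4.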

HL-60 [23] = experiment: Induction of apoptosis in human HL60 cells assessed as downregulation of Bcl-2 expression at 1 to 10 uM after 24 hrs by Western blot method; type: functional, cell-based; how it was run: as §3
HL-60 [24] = experiment: Induction of apoptosis in human HL60 cells assessed as caspase-3 cleavage at 1 to 10 uM after 24 hrs by Western blot method; type: functional, cell-based; how it was run: as §3
[25] = Downregulation of BRD4 expression in human HL60 cells at 1 to 10 uM after 24 hrs by Western blot method; type: functional, cell-based; settings: HL-60; how it was run: as §3

## COc1cc(C(=O)n2ccc3c2CCCC3=O)cc(-c2ccccc2)c1
[1]
  inhibition: 22.8%

## CC1C(=O)Nc2ccccc2N1C(=O)c1ccc2ccccc2c1 (stereo not drawn)
[1]
  inhibition: < 20%

## O=C1CCCc2c1ccn2C(=O)c1ccc2ccccc2c1
[1]
  inhibition: 23.1%

## Cc1noc(C)c1NC(=O)c1ccccc1
[1]
  inhibition: < 20%

## O=C1CCN(C(=O)c2cccc(-c3ccccc3)c2)c2ccccc2N1
[1]
  inhibition: 96.1%
[2]
  inhibition: 54.2%
[3]
  IC50: 1.25 µM
[4]
  IC50: 11.2 µM
[5]
  IC50: > 20 µM
U-937
  Activity: Dose-dependent effect
[6]
  IC50: 4.02 µM
HL-60 [7]
  Activity: Dose-dependent effect
[8]
  IC50: 4.21 µM
HL-60 [9]
  Activity: Active
HL-60 [10]
  Activity: 10.15%
HL-60 [11]
  Activity: 8.32%
HL-60 [12]
  Activity: 0.11%
HL-60 [13]
  viability at 1 µM: 81.4%
HL-60 [14]
  Activity: 21.63%
HL-60 [15]
  Activity: 32.51%
HL-60 [16]
  Activity: 0.9%
HL-60 [17]
  viability at 5 µM: 45%
HL-60 [18]
  Activity: 17.73%
HL-60 [19]
  Activity: 45.46%
HL-60 [20]
  Activity: 1.96%
HL-60 [21]
  viability at 10 µM: 34.9%
[22]
  Activity: Active
HL-60 [23]
  Activity: Active
HL-60 [24]
  Activity: Active
[25]
  Activity: Active

## COc1cc(C(=O)N2CCC(=O)Nc3ccccc32)cc(-c2ccccc2)c1
[1]
  inhibition: 88.8%
[2]
  inhibition: 67.1%
[3]
  IC50: 2.74 µM
[4]
  IC50: 9.14 µM
[5]
  IC50: 18.2 µM
[6]
  IC50: 8.24 µM
[8]
  IC50: 9.61 µM

## COc1cc(C(=O)N2c3ccccc3NC(=O)C2C)cc(-c2ccccc2)c1 (stereo not drawn)
[1]
  inhibition: 88.7%
[2]
  inhibition: 36.2%
[3]
  IC50: 6.25 µM
[4]
  IC50: > 20 µM
[5]
  IC50: > 20 µM
[6]
  IC50: 9.25 µM
[8]
  IC50: 17.6 µM

## O=C1CCN(C(=O)c2cccnc2)c2ccccc2N1
[1]
  inhibition: 45.2%

## O=C1CCN(C(=O)c2ccccc2)c2ccccc2N1
[1]
  inhibition: 32.4%

## O=C1CCCc2c1ccn2C(=O)c1ccccc1
[1]
  inhibition: < 20%

## O=C1CCCc2c1ccn2C(=O)c1cccc(-c2ccccc2)c1
[1]
  inhibition: 32.1%

## COc1cc(OC)c2c(=O)[nH]c(-c3cc(C)c(OCCO)c(C)c3)nc2c1 [APABETALONE]
[5]
  IC50: > 20 µM
[6]
  IC50: > 20 µM
[8]
  IC50: > 20 µM

## COc1cc(C(=O)Nc2c(C)noc2C)cc(-c2ccccc2)c1
[1]
  inhibition: 64.5%
[2]
  inhibition: 36.3%
[3]
  IC50: 8.24 µM
[4]
  IC50: > 20 µM
[5]
  IC50: > 20 µM
[6]
  IC50: 17.1 µM
[8]
  IC50: 19.2 µM

## CC1C(=O)Nc2ccccc2N1C(=O)c1ccccc1 (stereo not drawn)
[1]
  inhibition: < 20%

## O=C1CCCc2c1ccn2C(=O)c1cccnc1
[1]
  inhibition: 34.2%

## Cc1sc2c(c1C)C(c1ccc(Cl)cc1)=N[C@@H](CC(=O)OC(C)(C)C)c1nnc(C)n1-2
[5]
  IC50: > 20 µM
[6]
  IC50: 5.3 µM
[8]
  IC50: 6.4 µM

## CC1C(=O)Nc2ccccc2N1C(=O)c1cccnc1 (stereo not drawn)
[1]
  inhibition: < 20%

## O=C1CCN(C(=O)c2ccc3ccccc3c2)c2ccccc2N1
[1]
  inhibition: 25.3%

## Cc1noc(C)c1NC(=O)c1cccnc1
[1]
  inhibition: 32.6%

## Cc1noc(C)c1NC(=O)c1ccc2ccccc2c1
[1]
  inhibition: 23.1%

## CC1C(=O)Nc2ccccc2N1C(=O)c1cccc(-c2ccccc2)c1 (stereo not drawn)
[1]
  inhibition: 72.4%
[2]
  inhibition: 23.1%
[3]
  IC50: 7.42 µM
[4]
  IC50: > 20 µM
[5]
  IC50: > 20 µM
[6]
  IC50: 11.4 µM
[8]
  IC50: 13.2 µM

## Cc1noc(C)c1NC(=O)c1cccc(-c2ccccc2)c1
[1]
  inhibition: 46.2%

## COc1ccccc1S(=O)(=O)Nc1ccc2c(c1)CN(C)C(=O)N2
[5]
  IC50: > 20 µM
[6]
  IC50: 2.19 µM
[8]
  IC50: 7.75 µM
